According to ChEMBL document CHEMBL4017533, “Molecular Recognition of Agonists and Antagonists by the Nucleotide-Activated G Protein-Coupled P2Y2 Receptor” (J Med Chem, 2017):
Active and inactive are the calls of the source. No cut-off for these calls is given here.

Tests used:
[1] = organism: Homo sapiens; experiment: Selectivity ratio of EC50 for P2Y2 receptor R194A mutant (unknown origin) to EC50 for wild type P2Y2 receptor (unknown origin)
[2] = tested on: P2Y purinoceptor 2 (Homo sapiens), P41231 [F261A]; experiment: Agonist activity at P2Y2 receptor F261A mutant (unknown origin) expressed in human 1321N1 astrocytoma cells assessed as increase in intracellular calcium mobilization after 1 hr by Fluo-4 AM dye based fluorescence assay; type: functional, cell-based
Sequence of P2Y purinoceptor 2 (Homo sapiens), P41231 [F261A] (P41231 whole entry F261A): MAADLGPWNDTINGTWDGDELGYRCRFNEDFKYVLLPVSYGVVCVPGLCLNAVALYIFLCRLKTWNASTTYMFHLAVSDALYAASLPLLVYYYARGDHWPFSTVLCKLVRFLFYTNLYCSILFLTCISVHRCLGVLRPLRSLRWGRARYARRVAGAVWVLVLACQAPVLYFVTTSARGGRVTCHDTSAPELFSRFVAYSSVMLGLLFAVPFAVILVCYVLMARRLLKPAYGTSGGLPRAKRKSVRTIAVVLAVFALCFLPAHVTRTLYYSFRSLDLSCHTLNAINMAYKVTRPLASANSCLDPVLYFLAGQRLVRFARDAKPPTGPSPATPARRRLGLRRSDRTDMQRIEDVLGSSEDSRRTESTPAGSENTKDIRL
Summary of the method: (§1)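 Human 1321N1 astrocytoma cells stably carrying wt or point-mutant human P2Y2R, introduced by retrovirus and selected with G418, plated at 50000 cells/well the day before. Cells loaded with fluo-4 AM plus Pluronic F-127 in HBSS for 1 h, then washed. Agonist added at graded concentrations, fluorescence read at ex 488/em 525 nm. […] Carbachol 100 μM acting on endogenous M3 served as the maximum reference.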

[3] = organism: Homo sapiens; experiment: Selectivity ratio of EC50 for P2Y2 receptor F111A mutant (unknown origin) to EC50 for wild type P2Y2 receptor (unknown origin)
[4] = tested on: P2Y purinoceptor 2 (Homo sapiens), P41231 [R110A]; experiment: Agonist activity at P2Y2 receptor R110A mutant (unknown origin) expressed in human 1321N1 astrocytoma cells assessed as increase in intracellular calcium mobilization after 1 hr by Fluo-4 AM dye based fluorescence assay; type: functional, cell-based; summary of the method: as §1
Sequence of P2Y purinoceptor 2 (Homo sapiens), P41231 [R110A] (P41231 whole entry R110A): as the sequence (P41231 whole entry F261A) above, with R110A, A261F counted along it

[5] = tested on: P2Y purinoceptor 2 (Homo sapiens), P41231 [Y114F]; experiment: Agonist activity at P2Y2 receptor Y114F mutant (unknown origin) expressed in human 1321N1 astrocytoma cells assessed as increase in intracellular calcium mobilization after 1 hr by Fluo-4 AM dye based fluorescence assay; type: functional, cell-based; summary of the method: as §1
Sequence of P2Y purinoceptor 2 (Homo sapiens), P41231 [Y114F] (P41231 whole entry Y114F): as the sequence (P41231 whole entry F261A) above, with Y114F, A261F counted along it

[6] = organism: Homo sapiens; experiment: Selectivity ratio of EC50 for P2Y2 receptor Y114F mutant (unknown origin) to EC50 for wild type P2Y2 receptor (unknown origin)
[7] = molecular target: T1, P2Y purinoceptor 2 (Homo sapiens, UniProt P41231); experiment: Agonist activity at wild type P2Y2 receptor (unknown origin) expressed in human 1321N1 astrocytoma cells assessed as increase in intracellular calcium mobilization after 1 hr by Fluo-4 AM dye based fluorescence assay; type: functional, cell-based; summary of the method: as §1
T1 sequence (P41231 whole entry): as the sequence (P41231 whole entry F261A) above, with A261F counted along it

[8] = organism: Homo sapiens; experiment: Selectivity ratio of EC50 for P2Y2 receptor R194H mutant (unknown origin) to EC50 for wild type P2Y2 receptor (unknown origin)
[9] = organism: Homo sapiens; experiment: Selectivity ratio of EC50 for P2Y2 receptor Y288F mutant (unknown origin) to EC50 for wild type P2Y2 receptor (unknown origin)
[10] = molecular target: P2Y purinoceptor 2 (Homo sapiens, UniProt P41231, Y288F); experiment: (§2) Agonist activity at P2Y2 receptor Y288F mutant (unknown origin) expressed in human 1321N1 astrocytoma cells assessed as increase in intracellular calcium mobilization after 1 hr by Fluo-4 AM dye based fluorescence assay; type: functional, cell-based; summary of the method: as §1
Sequence of P2Y purinoceptor 2 (Homo sapiens, UniProt P41231, Y288F) (P41231 whole entry Y288F): as the sequence (P41231 whole entry F261A) above, with A261F, Y288F counted along it

[11] = organism: Homo sapiens; experiment: Selectivity ratio of EC50 for P2Y2 receptor S193A mutant (unknown origin) to EC50 for wild type P2Y2 receptor (unknown origin)
[12] = organism: Homo sapiens; experiment: Selectivity ratio of EC50 for P2Y2 receptor F261A mutant (unknown origin) to EC50 for wild type P2Y2 receptor (unknown origin)
[13] = organism: Homo sapiens; experiment: Selectivity ratio of EC50 for P2Y2 receptor Y269F mutant (unknown origin) to EC50 for wild type P2Y2 receptor (unknown origin)
[14] = organism: Homo sapiens; experiment: Selectivity ratio of EC50 for P2Y2 receptor Y268F mutant (unknown origin) to EC50 for wild type P2Y2 receptor (unknown origin)
[15] = tested on: P2Y purinoceptor 2 (Homo sapiens), P41231 [Y288A]; experiment: Agonist activity at P2Y2 receptor Y288A mutant (unknown origin) expressed in human 1321N1 astrocytoma cells assessed as increase in intracellular calcium mobilization after 1 hr by Fluo-4 AM dye based fluorescence assay; type: functional, cell-based; summary of the method: as §1
Sequence of P2Y purinoceptor 2 (Homo sapiens), P41231 [Y288A] (P41231 whole entry Y288A): as the sequence (P41231 whole entry F261A) above, with A261F, Y288A counted along it

[16] = tested on: P2Y purinoceptor 2 (Homo sapiens), P41231 [R265A]; experiment: Agonist activity at P2Y2 receptor R265A mutant (unknown origin) expressed in human 1321N1 astrocytoma cells assessed as increase in intracellular calcium mobilization after 1 hr by Fluo-4 AM dye based fluorescence assay; type: functional, cell-based; summary of the method: as §1
Sequence of P2Y purinoceptor 2 (Homo sapiens), P41231 [R265A] (P41231 whole entry R265A): as the sequence (P41231 whole entry F261A) above, with A261F, R265A counted along it

[17] = organism: Homo sapiens; experiment: Selectivity ratio of EC50 for P2Y2 receptor R272A mutant (unknown origin) to EC50 for wild type P2Y2 receptor (unknown origin)
[18] = molecular target: P2Y purinoceptor 2 (Homo sapiens, UniProt P41231, S193A); experiment: Agonist activity at P2Y2 receptor S193A mutant (unknown origin) expressed in human 1321N1 astrocytoma cells assessed as increase in intracellular calcium mobilization after 1 hr by Fluo-4 AM dye based fluorescence assay; type: functional, cell-based; summary of the method: as §1
Sequence of P2Y purinoceptor 2 (Homo sapiens, UniProt P41231, S193A) (P41231 whole entry S193A): as the sequence (P41231 whole entry F261A) above, with S193A, A261F counted along it

[19] = tested on: P2Y purinoceptor 2 (Homo sapiens), P41231 [R292A]; experiment: Agonist activity at P2Y2 receptor R292A mutant (unknown origin) expressed in human 1321N1 astrocytoma cells assessed as increase in intracellular calcium mobilization after 1 hr by Fluo-4 AM dye based fluorescence assay; type: functional, cell-based; summary of the method: as §1
Sequence of P2Y purinoceptor 2 (Homo sapiens), P41231 [R292A] (P41231 whole entry R292A): as the sequence (P41231 whole entry F261A) above, with A261F, R292A counted along it

[20] = organism: Homo sapiens; experiment: Selectivity ratio of EC50 for P2Y2 receptor H184A mutant (unknown origin) to EC50 for wild type P2Y2 receptor (unknown origin)
[21] = organism: Homo sapiens; experiment: Agonist activity at P2Y2 receptor R194A mutant (unknown origin) expressed in human 1321N1 astrocytoma cells assessed as increase in intracellular calcium mobilization after 1 hr by Fluo-4 AM dye based fluorescence assay; type: cell-based; summary of the method: as §1
[22] = molecular target: P2Y purinoceptor 2 (Homo sapiens, UniProt P41231, H184A); experiment: Agonist activity at P2Y2 receptor H184A mutant (unknown origin) expressed in human 1321N1 astrocytoma cells assessed as increase in intracellular calcium mobilization after 1 hr by Fluo-4 AM dye based fluorescence assay; type: functional, cell-based; summary of the method: as §1
Sequence of P2Y purinoceptor 2 (Homo sapiens, UniProt P41231, H184A) (P41231 whole entry H184A): as the sequence (P41231 whole entry F261A) above, with H184A, A261F counted along it

[23] = tested on: P2Y purinoceptor 2 (Homo sapiens), P41231 [Y114F]; experiment: (§3) Antagonist activity at […] P2Y2 receptor Y114F mutant (unknown origin) expressed in human 1321N1 astrocytoma cells assessed as inhibition of UTP-induced increase in intracellular calcium mobilization preincubated for 30 mins followed by UTP addition measured after 1 hr by Fluo-4 AM dye based fluorescence assay; type: functional, cell-based
Summary of the method: (§4)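 Stably transduced 1321N1 cells expressing wt or mutant human P2Y2R were loaded with fluo-4 AM/Pluronic F-127 in HBSS for 1 h. Test compound was preincubated for 30 min, then UTP was injected at the EC80 determined for each cell line. Calcium fluorescence was read at ex 488/em 525 nm. IC50 was obtained by nonlinear regression, n ≥ 3.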

[24] = organism: Homo sapiens; experiment: as §3, with “R194H” for “Y114F”; type: cell-based; summary of the method: as §4
[25] = organism: Homo sapiens; experiment: as §3, with “Y114A” for “Y114F”; type: cell-based; summary of the method: as §4
[26] = molecular target: T1, P2Y purinoceptor 2; experiment: as §3, with “receptor” for “receptor Y114F mutant”; type: functional, cell-based; summary of the method: as §4
[27] = tested on: P2Y purinoceptor 2 (Homo sapiens), P41231 [Y288F]; experiment: as §2; type: functional, cell-based; summary of the method: as §1
Sequence of P2Y purinoceptor 2 (Homo sapiens), P41231 [Y288F] (P41231 whole entry Y288F): as the sequence (P41231 whole entry F261A) above, with A261F, Y288F counted along it

[28] = organism: Homo sapiens; experiment: Selectivity ratio of IC50 for P2Y2 receptor F261A mutant (unknown origin) to IC50 for wild type P2Y2 receptor (unknown origin)
[29] = organism: Homo sapiens; experiment: Selectivity ratio of IC50 for P2Y2 receptor Y114F mutant (unknown origin) to IC50 for wild type P2Y2 receptor (unknown origin)
Summary of the method: (§5)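 Human P2Y2R, wild type or single point mutant, retrovirally transduced into 1321N1 astrocytoma cells and selected with G418. Cells were seeded at 50000/well overnight, loaded with fluo-4 AM for 1 h in HBSS, and preincubated with antagonist for 30 min. UTP was then injected at its EC80 for that cell line. Calcium fluorescence was read at ex 488/em 525 nm. IC50 was fitted by nonlinear regression (n ≥ 3), and the ratio was taken as mutant IC50 over wild-type IC50.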

[30] = organism: Homo sapiens; experiment: Selectivity ratio of IC50 for P2Y2 receptor R194H mutant (unknown origin) to IC50 for wild type P2Y2 receptor (unknown origin)
[31] = organism: Homo sapiens; experiment: Selectivity ratio of IC50 for P2Y2 receptor Y288F mutant (unknown origin) to IC50 for wild type P2Y2 receptor (unknown origin); summary of the method: as §5
[32] = organism: Homo sapiens; experiment: Selectivity ratio of IC50 for P2Y2 receptor Y268F mutant (unknown origin) to IC50 for wild type P2Y2 receptor (unknown origin); summary of the method: as §5

Compound: O=c1ccn([C@@H]2O[C@H](COP(=O)(O)OP(=O)(O)OP(=O)(O)O)[C@@H](O)[C@H]2O)c(=O)[nH]1 [URIDINE TRIPHOSPHATE]
- Ratio EC50 [1]: 10 to 50
- Activity [2]: Active
- Ratio EC50 [3]: 10 to 50
- Activity [4]: inactive
- Activity [5]: Active
- Ratio EC50 [6]: 300
- EC50 [7]: 5.61 nM
- Ratio EC50 [8]: 50
- Ratio EC50 [9]: 150
- EC50 [10]: 911 nM
- Ratio EC50 [11]: 10 to 50
- Ratio EC50 [12]: 100
- Ratio EC50 [13]: 10 to 50
- Ratio EC50 [14]: 10 to 50
- Activity [15]: inactive
- Activity [16]: inactive
- Ratio EC50 [17]: 350
- EC50 [18]: 70.6 nM
- Activity [19]: inactive
- Ratio EC50 [20]: > 100
- Activity [21]: Active
- EC50 [22]: 996 nM

Compound: Nc1c(S(=O)(=O)O)cc(Nc2ccccc2)c2c1C(=O)c1ccccc1C2=O
- inhibition [23]: Active
- inhibition [24]: Active
- inhibition [25]: Active
- inhibition [26]: Active

Compound: Nc1ncnc2c1ncn2[C@@H]1O[C@H](COP(=O)(O)OP(=O)(O)OP(=O)(O)OP(=O)(O)OC[C@@H]2O[C@H](n3cnc4c(N)ncnc43)[C@@H](O)[C@H]2O)[C@@H](O)[C@H]1O
- Activity [2]: inactive
- Activity [4]: inactive
- Activity [5]: inactive
- Ratio EC50 [8]: 25
- Activity [27]: inactive
- Activity [15]: inactive
- Activity [16]: inactive
- Ratio EC50 [17]: > 4000
- Activity [19]: inactive
- Activity [21]: inactive

Compound: Nc1ncnc2c1ncn2[C@@H]1O[C@H](COP(=O)(O)OP(=O)(O)OP(=O)(O)O)[C@@H](O)[C@H]1O
- Ratio EC50 [17]: 350

Compound: Cc1ccc2c(c1)C=Cc1cc(C)ccc1C2c1cn(Cc2ccc(C(=O)Nc3nnn[nH]3)o2)c(=O)[nH]c1=S
- Ratio IC50 [28]: < 3
- Ratio IC50 [29]: < 3
- Ratio IC50 [30]: < 3
- Ratio IC50 [31]: < 3
- inhibition [26]: Active
- Ratio IC50 [32]: < 3

Compound: CSc1nc(N)c2ncn([C@@H]3O[C@H](COP(=O)(O)OP(=O)(O)OP(=O)(O)O)[C@@H](O)[C@H]3O)c2n1
- Ratio EC50 [17]: 350

Compound: Nc1c(S(=O)(=O)O)cc(Nc2ccc(Nc3ccccc3Cl)c(C(=O)O)c2)c2c1C(=O)c1ccccc1C2=O
- inhibition [26]: Active

Compound: Cc1cccc(Nc2ccc(Nc3cc(S(=O)(=O)O)c(N)c4c3C(=O)c3ccccc3C4=O)cc2C(=O)O)c1C
- inhibition [23]: Active
- inhibition [24]: Active
- inhibition [26]: Active
